In paper PMC7302971 (Bioorganic chemistry, 2020):
Where two headings read alike, the source gives them in different places.

Key:
HDAC4 = HDAC4 (Homo sapiens, UniProt P56524); assay: HDAC enzyme activity assay; format: biochemical; settings: for remaining activity at 50 µM: read-out: Residual HDAC4 activity at 50 μM
Procedure, shortened: (§1)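 HDAC4 and HDAC8 were in-house recombinant enzymes. Each was preincubated with inhibitor, either a single 50 μM screen or serial dilutions, for 60 min at 30 °C in Tris-HCl pH 8.0/KCl/Pluronic buffer. Substrate was 20 μM Boc-Lys(trifluoroacetyl)-AMC for 60 min at 30 °C, stopped with 1.7 μM SATFMK, and developed with trypsin. AMC fluorescence was read at 350/450 nm and reported as residual activity or as IC50 from a four-parameter logistic fit.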

HDAC8 [1] = target: T1, HDAC8 (Homo sapiens, UniProt Q9BY41); assay: HDAC enzyme activity assay; format: biochemical; settings: for remaining activity at 50 µM: read-out: Residual HDAC8 activity at 50 μM
T1 sequence (Q9BY41 1-377): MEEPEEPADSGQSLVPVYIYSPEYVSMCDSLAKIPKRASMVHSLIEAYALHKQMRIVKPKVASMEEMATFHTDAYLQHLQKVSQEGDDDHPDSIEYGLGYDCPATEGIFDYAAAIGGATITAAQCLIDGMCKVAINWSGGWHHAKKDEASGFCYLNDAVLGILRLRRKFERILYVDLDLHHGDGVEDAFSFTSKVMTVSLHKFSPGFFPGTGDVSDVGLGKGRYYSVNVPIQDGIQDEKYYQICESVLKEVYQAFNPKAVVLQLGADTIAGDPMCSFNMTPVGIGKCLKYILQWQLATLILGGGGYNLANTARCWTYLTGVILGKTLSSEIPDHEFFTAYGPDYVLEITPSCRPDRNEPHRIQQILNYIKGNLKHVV
Procedure, shortened: as §1

HDAC8 [2] = target: T1, HDAC8; assay: Thermal shift assay; format: binding
CEM leukemia cells = assay: Differential Nuclear Staining; format: cell-based, human; settings: 48 h; for CC50: Homo sapiens; for cell death at 100 μM: CEM, DNS assay
Procedure, shortened: (§2)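 Cells were seeded at 10,000/well and exposed to test compound for 48 h at 1% (v/v) final DMSO. The first screen used a single concentration with controls in quadruplicate. Dose-response used 0.5–100 μM in triplicate. Controls: DMSO vehicle, hydrogen peroxide (positive), untreated (negative). Hoechst 33342 plus PI were added 2 h before automated imaging, and colocalised signal was scored as dead. […] Two-tailed t-test versus DMSO.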

K-562 leukemia cells = assay: Differential Nuclear Staining; format: cell-based, human; settings: for cell death at 100 μM: K562, DNS assay, 48 h; for CC50: Homo sapiens, K562, 48 h
Procedure, shortened: as §2

KCL-22 leukemia cells = assay: Differential Nuclear Staining; format: cell-based, human; settings: for cell death at 100 μM: KCL22, DNS assay, 48 h
Procedure, shortened: as §2

Chain of HDAC4 (P56524 648-1057 limits assumed): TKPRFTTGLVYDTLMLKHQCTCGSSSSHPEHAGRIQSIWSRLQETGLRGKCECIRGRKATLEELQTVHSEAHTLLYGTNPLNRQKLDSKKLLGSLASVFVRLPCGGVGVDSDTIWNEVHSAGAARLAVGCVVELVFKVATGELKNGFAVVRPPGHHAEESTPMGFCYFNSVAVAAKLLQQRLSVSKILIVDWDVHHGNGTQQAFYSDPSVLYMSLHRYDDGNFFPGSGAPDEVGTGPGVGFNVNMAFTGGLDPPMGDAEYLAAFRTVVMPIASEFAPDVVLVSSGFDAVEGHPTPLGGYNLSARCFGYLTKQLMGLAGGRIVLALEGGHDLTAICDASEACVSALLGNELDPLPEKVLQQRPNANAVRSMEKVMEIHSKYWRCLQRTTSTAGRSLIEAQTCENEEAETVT

| IC50 (HDAC4) | remaining activity at 50 µM (HDAC4) | IC50 (HDAC8 [1]) | remaining activity at 50 µM (HDAC8 [1]) | Molecule | also measured |
| --- | --- | --- | --- | --- | --- |
| – | – | – | – | 2-(2,4-dioxo-5-(pyridin-2-ylmethylene)thiazolidin-3-yl)-N-(4-methylisoxazol-3-yl)acetamide [Compound P18] | Residual HDAC4 activity at 50 μM (HDAC4; 50 μM): 100%; IC50 (HDAC4; read-out: HDAC4 IC50, triplicates, N=3): > 50 µM; Residual HDAC8 activity at 50 μM (HDAC8 [1]; 50 μM): 99%; IC50 (HDAC8 [1]; read-out: HDAC8 IC50, triplicates, N=3): > 50 µM |
| > 50 µM | 100% | > 50 µM | 89% | O=C(CN1C(=O)SC(=Cc2ccccn2)C1=O)Nc1ccccc1 [Compound P1, 2-(2,4-dioxo-5-(pyridin-2-ylmethylene)thiazolidin-3-yl)-N-phenylacetamide] | – |
| > 50 µM | 100% | > 50 µM | 92% | O=C(CN1C(=O)SC(=Cc2ccccn2)C1=O)Nc1ccccc1F [Compound P2, 2-(2,4-dioxo-5-(pyridin-2-ylmethylene)thiazolidin-3-yl)-N-(2-fluorophenyl)acetamide] | – |
| > 50 µM | 100% | > 50 µM | 53% | O=C(CN1C(=O)SC(=Cc2ccccn2)C1=O)Nc1cccc(F)c1 [Compound P3, 2-(2,4-dioxo-5-(pyridin-2-ylmethylene)thiazolidin-3-yl)-N-(3-fluorophenyl)acetamide] | – |
| > 50 µM | 100% | > 50 µM | 85% | O=C(CN1C(=O)SC(=Cc2ccccn2)C1=O)Nc1ccc(Br)cc1F [Compound P4, N-(4-bromo-2-fluorophenyl)-2-(2,4-dioxo-5-(pyridin-2-ylmethylene)thiazolidin-3-yl)acetamide] | – |
| 50 µM | 59% | > 50 µM | 80% | O=C(CN1C(=O)SC(=Cc2ccccn2)C1=O)Nc1ccc(F)cc1F [Compound P5, N-(2,4-difluorophenyl)-2-(2,4-dioxo-5-(pyridin-2-ylmethylene)thiazolidin-3-yl)acetamide] | Thermal shift (ΔT), stabilizing effect on HDAC8 (HDAC8 [2]): did not confer significant stability to the protein |
| > 50 µM | 100% | > 50 µM | 82% | O=C(CN1C(=O)SC(=Cc2ccccn2)C1=O)Nc1cccc(C(F)(F)F)c1 [Compound P6, 2-(2,4-dioxo-5-(pyridin-2-ylmethylene)thiazolidin-3-yl)-N-(3-(trifluoromethyl)phenyl)acetamide] | – |
| > 50 µM | 100% | > 50 µM | 61% | O=C(CN1C(=O)SC(=Cc2ccccn2)C1=O)Nc1ccc(Cl)cc1C(F)(F)F [Compound P7, N-(4-chloro-2-(trifluoromethyl)phenyl)-2-(2,4-dioxo-5-(pyridin-2-ylmethylene)thiazolidin-3-yl)acetamide] | – |
| > 50 µM | 100% | > 50 µM | 82% | O=C(CN1C(=O)SC(=Cc2ccccn2)C1=O)Nc1ccc(Cl)c(Cl)c1 [Compound P8, N-(3,4-dichlorophenyl)-2-(2,4-dioxo-5-(pyridin-2-ylmethylene)thiazolidin-3-yl)acetamide] | CC50 (CEM leukemia cells): 36.9 ± 1.11 µM; cell death at 100 μM (K-562 leukemia cells): 40.28% cell death at 100 μM; cell death at 100 μM (KCL-22 leukemia cells): 29.22% cell death at 100 μM |
| – | 100% | – | 38% | O=C(CN1C(=O)SC(=Cc2ccccn2)C1=O)Nc1cc(C(F)(F)F)ccc1Cl [Compound P9, N-(2-chloro-5-(trifluoromethyl)phenyl)-2-(2,4-dioxo-5-(pyridin-2-ylmethylene)thiazolidin-3-yl)acetamide] | cell death at 100 μM (CEM leukemia cells): 4.80% cell death at 100 μM; CC50 (K-562 leukemia cells): 102 ± 2.45 µM; cell death at 100 μM (KCL-22 leukemia cells): 6.54% cell death at 100 μM; Thermal shift (ΔT), stabilizing effect on HDAC8 (HDAC8 [2]): did not confer significant stability to the protein |
| > 50 µM | 100% | > 50 µM | – | O=C(CN1C(=O)SC(=Cc2ccccn2)C1=O)Nc1ccc(F)cc1 [Compound P11, 2-(2,4-dioxo-5-(pyridin-2-ylmethylene)thiazolidin-3-yl)-N-(4-fluorophenyl)acetamide] | – |
| – | 100% | 47 ± 1.1 µM | 75% | Cc1ccc(NC(=O)CN2C(=O)SC(=Cc3ccccn3)C2=O)cc1 [Compound P12, 2-(2,4-dioxo-5-(pyridin-2-ylmethylene)thiazolidin-3-yl)-N-(p-tolyl)acetamide] | cell death at 100 μM (CEM leukemia cells): 38.67% cell death at 100 μM; cell death at 100 μM (K-562 leukemia cells): 39.42% cell death at 100 μM; cell death at 100 μM (KCL-22 leukemia cells): 24.81% cell death at 100 μM; Thermal shift (ΔT), stabilizing effect on HDAC8 (HDAC8 [2]): did not confer significant stability to the protein |
| > 50 µM | 100% | > 50 µM | 91% | O=C(CN1C(=O)SC(=Cc2ccccn2)C1=O)Nc1ccccc1Oc1ccccc1 [Compound P13, 2-(2,4-dioxo-5-(pyridin-2-ylmethylene)thiazolidin-3-yl)-N-(2-phenoxyphenyl)acetamide] | – |
| > 50 µM | 100% | > 50 µM | 67% | COc1ccc(NC(=O)CN2C(=O)SC(=Cc3ccccn3)C2=O)cc1 [Compound P14, 2-(2,4-dioxo-5-(pyridin-2-ylmethylene)thiazolidin-3-yl)-N-(4-methoxyphenyl)acetamide] | – |
| > 50 µM | 100% | > 50 µM | 94% | O=C(CN1C(=O)SC(=Cc2ccccn2)C1=O)Nc1c(F)cc(Br)cc1F [Compound P15, N-(4-bromo-2,6-difluorophenyl)-2-(2,4-dioxo-5-(pyridin-2-ylmethylene)thiazolidin-3-yl)acetamide] | – |
| > 50 µM | 100% | > 50 µM | – | O=C(CN1C(=O)SC(=Cc2ccccn2)C1=O)Nc1ccc([N+](=O)[O-])cc1 [Compound P16, 2-(2,4-dioxo-5-(pyridin-2-ylmethylene)thiazolidin-3-yl)-N-(4-nitrophenyl)acetamide] | – |
| > 50 µM | 100% | > 50 µM | 88% | Cc1ccc(NC(=O)CN2C(=O)SC(=Cc3ccccn3)C2=O)cc1Cl [Compound P17, N-(3-chloro-4-methylphenyl)-2-(2,4-dioxo-5-(pyridin-2-ylmethylene)thiazolidin-3-yl)acetamide] | – |
| > 50 µM | 100% | > 50 µM | 92% | O=C(CN1C(=O)SC(=Cc2ccccn2)C1=O)Nc1nccs1 [Compound P20, 2-(2,4-dioxo-5-(pyridin-2-ylmethylene)thiazolidin-3-yl)-N-(thiazol-2-yl)acetamide] | – |
| > 50 µM | 100% | > 50 µM | 54% | Cc1cnc(NC(=O)CN2C(=O)SC(=Cc3ccccn3)C2=O)s1 [Compound P21, 2-(2,4-dioxo-5-(pyridin-2-ylmethylene)thiazolidin-3-yl)-N-(5-methylthiazol-2-yl)acetamide] | – |
| > 50 µM | 100% | > 50 µM | 64% | O=C(CN1C(=O)SC(=Cc2ccccn2)C1=O)Nc1ccc(Br)cc1 [Compound P22, N-(4-bromophenyl)-2-(2,4-dioxo-5-(pyridin-2-ylmethylene)thiazolidin-3-yl)acetamide] | – |
| > 50 µM | 85% | > 50 µM | 54% | O=C(CN1C(=O)SC(=Cc2ccccn2)C1=O)Nc1ccccn1 [Compound P23, 2-(2,4-dioxo-5-(pyridin-2-ylmethylene)thiazolidin-3-yl)-N-(pyridin-2-yl)acetamide] | – |
| > 50 µM | 100% | > 50 µM | 68% | COc1cccc(NC(=O)CN2C(=O)SC(=Cc3ccccn3)C2=O)c1 [Compound P24, 2-(2,4-dioxo-5-(pyridin-2-ylmethylene)thiazolidin-3-yl)-N-(3-methoxyphenyl)acetamide] | – |
| > 50 µM | 86% | > 50 µM | 89% | O=C(CN1C(=O)SC(=Cc2ccccn2)C1=O)Nc1ccc(Br)c(Br)c1 [Compound P25, N-(3,4-dibromophenyl)-2-(2,4-dioxo-5-(pyridin-2-ylmethylene)thiazolidin-3-yl)acetamide] | CC50 (CEM leukemia cells): 39 ± 1.69 µM; CC50 (K-562 leukemia cells): 65.6 ± 1.13 µM; CC50 (KCL-22 leukemia cells; Homo sapiens, KCL-22, 48 h): 82.2 ± 0.32 µM |
